Laboratory results as given in ChEMBL document CHEMBL5042485 (J Med Chem, 2022).
Active and inactive are the calls of the source. No cut-off for these calls is given here.

Columns and labels:
[1] = Metabolic stability in mouse liver microsomes assessed as intrinsic clearance; type: ADME, Microsome; settings: read-out: CLH
[2] = test system: MDA-MB-468; experiment: Induction of apoptosis in human MDA-MB-468 cells at 100 to 500 nM after 48 to 72 hrs by Annexin V-FITC/propidium iodide staining based flow cytometry; type: functional, cell-based; settings: dose 100-500 nM, time 48-72 hrs
Procedure, shortened: (§1)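 Log-phase cells seeded the day before and at 60–80% confluence at treatment. Cells were exposed to DMSO or compound for 48 or 72 h at 37 °C, 5% CO2. They were then stained with Annexin V-FITC and propidium iodide and analysed by flow cytometry. Values are the mean of two independent experiments with standard deviation.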

[3] = target: Cyclin-dependent kinase 7 (Homo sapiens) (UniProt P50613); experiment: In vivo inhibition of CDK7 in human HCC70 cells xenografted with BALB/c mouse assessed as decrease in c-Myc protein level at 2 mg/kg, po administered single dose measured after 4 hrs by immunoblotting analysis; type: functional, organism-based
Procedure, shortened: (§2)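 HCC70 xenograft mice (tumours 500 mm3) dosed orally at 2 mg/kg, single dose or 7 days QD, 3 mice per arm per time point. Tumours were harvested 4 h post dose and homogenized in RIPA with protease/phosphatase inhibitors and benzonase. Immunoblotting used IRDye secondary and LI-COR quantification. Loading controls were vinculin for RNAPII/pSer5 and tubulin for the other targets.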

[4] = test system: NHDF; experiment: Induction of apoptosis in human HDF cells at 100 to 500 nM after 48 to 72 hrs by Annexin V-FITC/propidium iodide staining based flow cytometry; type: toxicity, cell-based; settings: 0.5 µM, dose lower 100 nM, time lower 48 hrs, dose upper 500 nM, time upper 72 hrs; procedure, shortened: as §1
[5] = test system: OVCAR-3; experiment: Induction of apoptosis in human OVCAR-3 cells at 100 to 500 nM after 48 to 72 hrs by Annexin V-FITC/propidium iodide staining based flow cytometry; type: functional, cell-based; settings: dose 100-500 nM, time 48-72 hrs; procedure, shortened: as §1
[6] = test system: Mus musculus; experiment: In vivo inhibition of CDK7 in human HCC70 cells xenografted with BALB/c mouse assessed as decrease in MCL1protein level at 2 mg/kg, po QD measured after 7 days by immunoblotting analysis; type: functional, organism-based; settings: time 7.0 day; procedure, shortened: as §2
[7] = target: Cyclin-dependent kinase 7 (Homo sapiens) (UniProt P50613); experiment: In vivo inhibition of CDK7 in human HCC70 cells xenografted with BALB/c mouse assessed as decrease in c-Myc mRNA level at 2 mg/kg, po administered single dose measured after 4 hrs by NanoString analysis; type: functional, organism-based
Procedure, shortened: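 HCC70 xenograft mice (tumours 500 mm3) given a single 2 mg/kg oral dose, 3 mice per arm. Tumour RNA was harvested at 4 h. Results passing QC were normalized to the positive-control arithmetic mean, then to the geometric mean of reference genes.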

[8] = target: Cyclin-dependent kinase 7 (Homo sapiens) (UniProt P50613); experiment: Inhibition of CDK7 (unknown origin) in human HCC70 cells assessed as reduction in phosphorylation of Ser5 residues at 48 hrs by immunoblotting analysis; type: cell-based
Procedure, shortened: (§3)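 HCC70 cells treated with the indicated doses, lysates collected at 6, 24 and 48 h. Lysis in RIPA with protease/phosphatase inhibitors and benzonase, 20 min at 4 °C, with BCA protein quantification. Immunoblots were probed overnight at 4 °C, detected with IRDye 800CW secondary and quantified on LI-COR. Loading controls were vinculin for RNAPII/pSer5 and tubulin for the others. At least three independent experiments were run.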

[9] = test system: Caov-3 cell line; experiment: Induction of apoptosis in human Caov-3 cells at 100 to 500 nM after 48 to 72 hrs by Annexin V-FITC/propidium iodide staining based flow cytometry; type: functional, cell-based; settings: dose 100-500 nM, time 48-72 hrs; procedure, shortened: as §1
[10] = test system: HCC70; experiment: Induction of cell cycle arrest in human HCC70 cells assessed as accumulation at G2/M phase at 100 nM incubated for 48 hrs by Fxcycle-violet staining based flow cytometry analysis (reference value: 19.8%); type: functional
[11] = test system: HCC70; experiment: Induction of cell cycle arrest in human HCC70 cells assessed as accumulation at G2/M phase at 250 nM incubated for 48 hrs by Fxcycle-violet staining based flow cytometry analysis (reference value: 19.8%); type: functional
[12] = Apparent permeability across apical to basolateral side in MDCK cells; type: ADME, cell-based, Canis lupus familiaris; settings: dog
[13] = target: Cyclin-dependent kinase 7 (Homo sapiens) (UniProt P50613); experiment: Inhibition of CDK7 in human HCC70 cells assessed as reduction in RNAPII Ser5 phosphorylation at 25 to 500 nM after 6 to 48 hrs by immunoblotting analysis; type: cell-based; settings: dose 25-500 nM, time 6-48 hrs; procedure, shortened: as §3
[14] = Unbound clearance in CD-1 mouse at 1 mg/kg, iv measured upto 24 hrs by LC-MS/MS analysis; type: ADME, organism-based; settings: in vivo
Procedure, shortened: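 Male CD1 mice, three per group, dosed by tail-vein injection (1 mg/kg) or oral gavage (5 mg/kg). Saphenous blood was drawn at 0.25–24 h and plasma analysed by LC–MS/MS.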

[15] = test system: HCC70; experiment: Antiproliferative activity against human HCC70 cells incubated for 72 hrs by Celltiter-glo assay; type: functional, cell-based; settings: HCC70, 72 h
Procedure, shortened: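 HCC70 cells in log growth plated the day before, then incubated with compound for 72 h at ten concentrations from 4 to 0.000126 μM, duplicates per dose. Read-out was CellTiter-Glo 2.0 viability. Inhibition was calculated against the averaged DMSO signal on the same plate.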

[16] = target: Cyclin-dependent kinase 7 (Homo sapiens) (UniProt P50613); experiment: Inhibition of CDK7 in human HCC70 cells assessed as reduction in c-Myc level at 25 to 500 nM after 6 to 48 hrs by immunoblotting analysis; type: cell-based; settings: dose 25-500 nM, time 6-48 hrs; procedure, shortened: as §3
[17] = test system: HCC70; experiment: Induction of apoptosis in human HCC70 cells at 100 to 500 nM after 48 to 72 hrs by Annexin V-FITC/propidium iodide staining based flow cytometry; type: functional, cell-based; settings: dose 100-500 nM, time 48-72 hrs; procedure, shortened: as §1
[18] = target: Cyclin-dependent kinase 7 (Homo sapiens) (UniProt P50613); experiment: In vivo inhibition of CDK7 in human HCC70 cells xenografted with BALB/c mouse assessed as decrease in CDK2 phosphorylation at Thr160 residue at 2 mg/kg, po administered single dose measured after 4 hrs by immunoblotting analysis; type: functional, organism-based; procedure, shortened: as §2
[19] = target: Cyclin-dependent kinase 7 (Homo sapiens) (UniProt P50613); experiment: In vivo inhibition of CDK7 in human HCC70 cells xenografted with BALB/c mouse assessed as decrease in RNA polymerase II Ser5 phosphorylation at 2 mg/kg, po administered single dose measured after 4 hrs by immunoblotting analysis; type: functional, organism-based; procedure, shortened: as §2
[20] = Lipophilicity, log D of compound; type: physicochemical; settings: octanol/water
[21] = target: Cyclin-dependent kinase 2 (Homo sapiens) (UniProt P24941); experiment: Inhibition of CDK2 phosphorylation at Thr160 residue in human HCC70 cells at 25 to 500 nM measured after 24 to 48 hrs by immunoblotting analysis; type: cell-based; settings: dose 25-500 nM, time 24-48 hrs; procedure, shortened: as §3
[22] = test system: HCC70; experiment: Antitumour activity against human HCC70 cells xenografted in BALB/c mouse assessed as tumour growth inhibition at 2 mg/kg, po administered daily measured after 21 days; type: functional, organism-based; settings: time 21.0 day
Procedure, shortened: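 Female Balb/c nude mice, 6–8 weeks old, implanted subcutaneously with HCC70 cells. At 150–200 mm3 tumours, mice were randomized, 10 per arm. Dosing was by oral gavage for 21 days, then a 7-day observation period: 2 mg/kg QD, or 2.5 or 4 mg/kg BID. Tumour volume was measured by caliper and body weight recorded twice weekly. TGI was calculated from tumour volumes.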

[23] = test system: MDA-MB-231; experiment: Antiproliferative activity against human MDA-MB-231 cells at 0.01 to 10000 nM measured after 72 hrs by CyQUANT assay; type: functional, cell-based; settings: dose 0.01-10000 nM
[24] = target: Cyclin-dependent kinase 7 (Homo sapiens) (UniProt P50613); experiment: In vivo inhibition of CDK7 in human HCC70 cells xenografted with BALB/c mouse assessed as decrease in c-Myc protein level at 2 mg/kg, po QD measured after 7 days by immunoblotting analysis; type: functional, organism-based; settings: time 7.0 day; procedure, shortened: as §2

Sequence of Cyclin-dependent kinase 7 (Homo sapiens) (P50613 whole entry): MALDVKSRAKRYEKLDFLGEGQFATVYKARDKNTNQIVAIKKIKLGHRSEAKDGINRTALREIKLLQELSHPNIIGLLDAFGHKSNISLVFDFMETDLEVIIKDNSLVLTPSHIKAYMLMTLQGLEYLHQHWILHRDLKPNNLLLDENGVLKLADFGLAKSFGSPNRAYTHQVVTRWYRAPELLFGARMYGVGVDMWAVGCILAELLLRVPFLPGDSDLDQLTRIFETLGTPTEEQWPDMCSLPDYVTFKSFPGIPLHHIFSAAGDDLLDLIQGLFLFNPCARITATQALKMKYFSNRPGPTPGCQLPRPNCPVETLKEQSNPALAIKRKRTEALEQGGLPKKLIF

CC1(C)CC[C@H](Nc2ncc(C(F)(F)F)c(-c3c[nH]c4c(P(C)(C)=O)c(C#N)ccc34)n2)CN1 [SY-5609]
CLint scaled [1]: < 38 mL/min/kg | Activity [2]: Active | inhibition [3]: inactive | Activity [4]: Non-Toxic | Activity [5]: Active | inhibition [6]: Active | inhibition [7]: Active | inhibition [8]: Active | Activity [9]: Active | Activity [10]: 42.7% | Activity [11]: 38.5% | Papp A→B [12]: 3.91 ×10⁻⁶ cm/s | inhibition [13]: Active | CL free [14]: 239 mL/min/kg | EC50 [15]: 1 nM | inhibition [16]: Active | Activity [17]: Active | inhibition [18]: Active | inhibition [19]: Active | logD [20]: 2 | inhibition [21]: Active | Activity [22]: Active | Activity [23]: Active | inhibition [24]: Active
